# Data from ChEMBL document CHEMBL1127450, “Synthesis and antiviral activity evaluation of some aminoadamantane derivatives” (1994).
# What was measured:
# Type in all cases: functional
# HeLa [1] = assay: Tested for minimum inhibitory concentration required to cause a microscopically detectable alteration of normal cell morphology by 50% on HeLa cell line; settings: Homo sapiens
# Method in brief: (§1)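 HeLa (human epithelial), MDCK (Madin-Darby canine kidney) or Vero (African green monkey kidney) cells were scored by microscopy. The value is the minimum concentration that causes a detectable alteration of normal cell morphology. Values are averages of at least two separate experiments.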
# CCRF-CEM [2] = assay: Tested for minimum inhibitory concentration required to reduce virus-induced cytopathicity by 50% on CEM cell line infected with HIV-2 virus; settings: Homo sapiens
# Vero [3] = assay: Tested for minimum inhibitory concentration required to reduce virus-induced cytopathicity by 50% on vero cell line infected with sindbis virus; settings: Chlorocebus sabaeus
# Method in brief: (§2)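 HeLa (human epithelial), MDCK (Madin-Darby canine kidney) or Vero (African green monkey kidney) cells were infected with the stated virus. The value is the concentration that reduces virus-induced cytopathicity by 50%. Values are averages of at least two separate experiments.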
# MDCK [4] = assay: Tested for minimum inhibitory concentration required to reduce virus-induced cytopathicity by 50% on MDCK cell line infected with influenza A virus; settings: Canis lupus familiaris; method in brief: as §2
# HeLa [5] = assay: Tested for minimum inhibitory concentration required to reduce virus-induced cytopathicity by 50% on HeLa cell line infected with RSV virus; settings: Homo sapiens; method in brief: as §2
# HEF [6] = assay: Tested for minimum inhibitory concentration required to reduce virus-induced cytopathicity by 50% on HEF cell line infected with HSV-2 virus; settings: Homo sapiens
# Method in brief: (§3)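 Human embryonic skin-muscle fibroblasts (HEF) were infected with the stated virus. The value is the concentration that reduces virus-induced cytopathicity by 50%. Values are averages of at least two separate experiments.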
# HEF [7] = assay: Tested for minimum inhibitory concentration required to reduce virus-induced cytopathicity by 50% on HEF cell line infected with vaccinia virus; settings: Homo sapiens; method in brief: as §3
# HeLa [8] = assay: Tested for minimum inhibitory concentration required to reduce virus-induced cytopathicity by 50% on HeLa cell line infected with polio 1 virus; settings: Homo sapiens; method in brief: as §2
# Vero [9] = assay: Tested for minimum inhibitory concentration required to reduce virus-induced cytopathicity by 50% on vero cell line infected with parainfluenza 3 virus; settings: Chlorocebus sabaeus; method in brief: as §2
# MDCK [10] = assay: Tested for minimum inhibitory concentration required to cause a microscopically detectable alteration of normal cell morphology by 50% on MDCK cell line; settings: Canis lupus familiaris; method in brief: as §1
# HEF [11] = assay: Tested for minimum inhibitory concentration required to reduce virus-induced cytopathicity by 50% on HEF cell line infected with HSV-1 virus; settings: Homo sapiens; method in brief: as §3
# HEF [12] = assay: Tested for minimum inhibitory concentration required to cause a microscopically detectable alteration of normal cell morphology by 50% on HEF cell line; settings: Homo sapiens
# Method in brief: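 Human embryonic skin-muscle fibroblasts (HEF) were used. The value is the minimum concentration that causes a microscopically detectable alteration of normal cell morphology. Values are averages of at least two separate experiments.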
# HEF [13] = assay: Tested for minimum inhibitory concentration required to reduce virus-induced cytopathicity by 50% on HEF cell line infected with vesicular stomatitis virus; settings: Homo sapiens; method in brief: as §3
# HEF [14] = assay: Tested for minimum inhibitory concentration required to reduce virus-induced cytopathicity by 50% on HEF cell line infected with thymidine kinase-deficient herpes simplex virus type 1 (TK-HSV-1); settings: Homo sapiens; method in brief: as §3
# Vero [15] = assay: Tested for minimum inhibitory concentration required to reduce virus-induced cytopathicity by 50% on vero cell line infected with coxsackie B4 virus; settings: Chlorocebus sabaeus; method in brief: as §2
# Vero [16] = assay: Tested for minimum inhibitory concentration required to reduce virus-induced cytopathicity by 50% on vero cell line infected with Reo 1 virus; settings: Chlorocebus sabaeus; method in brief: as §2
# Vero [17] = assay: Tested for minimum inhibitory concentration required to cause a microscopically detectable alteration of normal cell morphology by 50% on vero cell line; settings: Chlorocebus sabaeus; method in brief: as §1
# MDCK [18] = assay: Tested for minimum inhibitory concentration required to reduce virus-induced cytopathicity by 50% on MDCK cell line infected with influenza B virus; settings: Canis lupus familiaris; method in brief: as §2
# CCRF-CEM [19] = assay: Tested for minimum inhibitory concentration required to reduce virus-induced cytopathicity by 50% was evaluated on CEM cell line infected with HIV-1 virus; settings: Homo sapiens
# HEF [20] = assay: Tested for minimum inhibitory concentration required to reduce […] by 50% on HEF cell line; settings: Homo sapiens
# Method in brief: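 Human embryonic lung fibroblasts (HEF) were used for cell proliferation. The value is the concentration that reduces cell proliferation by 50%. Values are averages of at least two separate experiments.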
# Vero [21] = assay: Tested for minimum inhibitory concentration required to reduce virus-induced cytopathicity by 50% on vero cell line infected with semliki forest virus; settings: Chlorocebus sabaeus; method in brief: as §2
# CCRF-CEM [22] = assay: Tested for minimum inhibitory concentration required to reduce virus-induced cell viability by 50% on CEM cell line; settings: Homo sapiens
# Vero [23] = assay: Tested for minimum inhibitory concentration required to cause a microscopically detectable alteration of normal cell morphology by 50% on Vero cell line; settings: Chlorocebus sabaeus; method in brief: as §1
# Vero [24] = assay: Tested for minimum inhibitory concentration required to reduce virus-induced cytopathicity by 50% on vero cell line infected with semliki forest; settings: Chlorocebus sabaeus; method in brief: as §2
SMILES,MIC50 (HeLa [1]),MIC50 (CCRF-CEM [2]),MIC50 (Vero [3]),MIC50 (MDCK [4]),MIC50 (HeLa [5]),MIC50 (HEF [6]),MIC50 (HEF [7]),MIC50 (HeLa [8]),MIC50 (Vero [9]),MIC50 (MDCK [10]),MIC50 (HEF [11]),MIC50 (HEF [12]),MIC50 (HEF [13]),MIC50 (HEF [14]),MIC50 (Vero [15]),MIC50 (Vero [16]),MIC50 (Vero [17]),MIC50 (MDCK [18]),MIC50 (CCRF-CEM [19]),MIC50 (HEF [20]),other results
CNCC1CC12C1CC3CC(C1)CC2C3 (stereo unspecified),40 µg/mL,> 8 µg/mL,> 20 µg/mL,> 20 µg/mL,30 µg/mL,> 20 µg/mL,> 20 µg/mL,> 20 µg/mL,> 20 µg/mL,20 µg/mL,> 20 µg/mL,40 µg/mL,> 20 µg/mL,> 20 µg/mL,> 20 µg/mL,> 20 µg/mL,40 µg/mL,> 20 µg/mL,> 8 µg/mL,50 µg/mL,MIC50 (Vero [21]): > 20 µg/mL; MIC50 (CCRF-CEM [22]): 4 µg/mL
NC12CC3CC(CC(C3)C1)C2 [AMANTADINE],100 µg/mL,,,100 µg/mL,> 100 µg/mL,,,,,> 100 µg/mL,,,,,,,,> 200 µg/mL,,,
CNC1CC12C1CC3CC(C1)CC2C3 (stereo unspecified),200 µg/mL,> 8 µg/mL,> 70 µg/mL,1.2 µg/mL,> 150 µg/mL,> 70 µg/mL,> 70 µg/mL,> 100 µg/mL,> 70 µg/mL,100 µg/mL,> 70 µg/mL,100 µg/mL,> 40 µg/mL,> 40 µg/mL,> 70 µg/mL,> 70 µg/mL,,> 100 µg/mL,> 8 µg/mL,90 µg/mL,MIC50 (Vero [21]): > 70 µg/mL; MIC50 (CCRF-CEM [22]): 75 µg/mL; MIC50 (Vero [23]): 100 µg/mL
NC(=O)c1ncn([C@@H]2O[C@H](CO)[C@@H](O)[C@H]2O)n1 [RIBAVIRIN],> 200 µg/mL,,70 µg/mL,1.2 µg/mL,2.8 µg/mL,> 400 µg/mL,70 µg/mL,70 µg/mL,70 µg/mL,> 200 µg/mL,200 µg/mL,> 400 µg/mL,20 µg/mL,≥ 200 µg/mL,300 µg/mL,20 µg/mL,> 400 µg/mL,4 µg/mL,,,MIC50 (Vero [21]): 20 µg/mL
NCC1CC12C1CC3CC(C1)CC2C3 (stereo unspecified),20 µg/mL,> 8 µg/mL,> 20 µg/mL,0.8 µg/mL,≥ 15 µg/mL,> 20 µg/mL,> 20 µg/mL,> 10 µg/mL,> 20 µg/mL,20 µg/mL,> 20 µg/mL,40 µg/mL,> 20 µg/mL,> 20 µg/mL,> 20 µg/mL,> 20 µg/mL,40 µg/mL,> 20 µg/mL,> 8 µg/mL,28 µg/mL,MIC50 (Vero [24]): > 20 µg/mL; MIC50 (CCRF-CEM [22]): 14 µg/mL
CN1CCCC12C1CC3CC(C1)CC2C3 (stereo unspecified),> 400 µg/mL,> 200 µg/mL,> 400 µg/mL,0.56 µg/mL,> 200 µg/mL,> 400 µg/mL,> 400 µg/mL,> 400 µg/mL,> 400 µg/mL,> 200 µg/mL,≥ 400 µg/mL,> 400 µg/mL,≥ 400 µg/mL,≥ 400 µg/mL,> 400 µg/mL,> 400 µg/mL,> 400 µg/mL,> 200 µg/mL,> 200 µg/mL,> 50 µg/mL,MIC50 (Vero [21]): > 400 µg/mL; MIC50 (CCRF-CEM [22]): > 200 µg/mL
